From ChEMBL document CHEMBL2384936, “Synthesis and evaluation of antimicrobial activity of hydrazones derived from 3-oxido-1H-imidazole-4-carbohydrazides” (Eur J Med Chem, 2013)
In brackets after ≈: the same amount, converted by molar mass. Activity calls are given as the source filed them. No cut-off for these calls is given here.

Columns and labels:
Assay type in all cases: functional
[1] = system: Escherichia coli; experiment: Antibacterial activity against Escherichia coli NCTC 8192 assessed as growth inhibition after 18 hrs by broth microdilution method
Procedure, shortened: (§1)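 Frozen stocks (-80 °C, tryptic soy broth with 15% glycerol); S. aureus subcultured on blood agar and identified by catalase, coagulase and clumping factor. Inoculum at 0.5 McFarland. MIC = lowest concentration preventing growth; triplicates, per CLSI.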

[2] = system: Staphylococcus aureus; experiment: Antibacterial activity against Staphylococcus aureus ATCC 29213 assessed as growth inhibition after 18 hrs by broth microdilution method; details: ATCC 29213, 18 h
Procedure, shortened: (§2)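 Broth microdilution in Mueller–Hinton broth with 1–600 µg/mL compound added from DMSO stocks. Inoculum adjusted to 0.5 McFarland. Strains stored at -80 °C and subcultured on blood agar before use. Incubation 37 °C for 18 h with OD600 read. MIC taken as the lowest concentration preventing growth, run in triplicate following CLSI. Vancomycin and oxacillin served as controls.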

[3] = system: Escherichia coli; experiment: Bactericidal activity against Escherichia coli NCTC 8192 after 18 hrs by broth microdilution method
Procedure, shortened: (§3)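 Broth microdilution, then contents of wells without visible growth plated onto Mueller–Hinton agar and incubated 35 °C for 18 h. Triplicates, per CLSI.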

[4] = system: Staphylococcus epidermidis; experiment: Antibacterial activity against Staphylococcus epidermidis ATCC 12228 assessed as growth inhibition after 18 hrs by broth microdilution method; details: ATCC 12228, 18 h; procedure, shortened: as §1
[5] = system: Staphylococcus epidermidis; experiment: Bactericidal activity against Staphylococcus epidermidis ATCC 12228 after 18 hrs by broth microdilution method; details: ATCC 12228, 18 h; procedure, shortened: as §3
[6] = system: Staphylococcus aureus; experiment: Bactericidal activity against Staphylococcus aureus ATCC 29213 after 18 hrs by broth microdilution method; details: ATCC 29213, 18 h; procedure, shortened: as §3
[7] = system: Staphylococcus aureus; experiment: Bactericidal activity against Staphylococcus aureus ATCC 6538 after 18 hrs by broth microdilution method; details: ATCC 6538, 18 h; procedure, shortened: as §3
[8] = system: Staphylococcus aureus; experiment: Antibacterial activity against Staphylococcus aureus ATCC 6538 assessed as growth inhibition after 18 hrs by broth microdilution method; details: ATCC 6538, 18 h; procedure, shortened: as §2
[9] = system: Staphylococcus aureus; experiment: Antibacterial activity against Staphylococcus aureus isolate D12 derived from ulcer and furuncle assessed as growth inhibition after 18 hrs by broth microdilution method; details: isolate D12, 18 h; procedure, shortened: as §1
[10] = system: Staphylococcus aureus; experiment: Antibacterial activity against Staphylococcus aureus isolate D17 derived from bone assessed as growth inhibition after 18 hrs by broth microdilution method; details: isolate D17, 18 h; procedure, shortened: as §1
[11] = system: Staphylococcus aureus; experiment: Bactericidal activity against Staphylococcus aureus isolate C19 derived from naso-pharynx after 18 hrs by broth microdilution method; details: isolate C19, 18 h; procedure, shortened: as §3
[12] = system: Staphylococcus aureus; experiment: Bactericidal activity against Staphylococcus aureus isolate F1 derived from ulcer and furuncle after 18 hrs by broth microdilution method; details: isolate F1, 18 h; procedure, shortened: as §3
[13] = system: Staphylococcus aureus; experiment: Antibacterial activity against Staphylococcus aureus isolate C8 derived from naso-pharynx assessed as growth inhibition after 18 hrs by broth microdilution method; details: isolate C8, 18 h; procedure, shortened: as §1
[14] = system: Staphylococcus aureus; experiment: Antibacterial activity against Staphylococcus aureus isolate D15 derived from bone assessed as growth inhibition after 18 hrs by broth microdilution method; details: isolate D15, 18 h; procedure, shortened: as §1
[15] = system: Staphylococcus aureus; experiment: Bactericidal activity against Staphylococcus aureus isolate F12 derived from ulcer and furuncle after 18 hrs by broth microdilution method; details: isolate F12, 18 h; procedure, shortened: as §3
[16] = system: Staphylococcus aureus; experiment: Bactericidal activity against Staphylococcus aureus isolate C4 derived from naso-pharynx after 18 hrs by broth microdilution method; details: isolate C4, 18 h; procedure, shortened: as §3
[17] = system: Staphylococcus aureus; experiment: Bactericidal activity against Staphylococcus aureus isolate D12 derived from ulcer and furuncle after 18 hrs by broth microdilution method; details: isolate D12, 18 h; procedure, shortened: as §3
[18] = system: Staphylococcus aureus; experiment: Bactericidal activity against Staphylococcus aureus isolate F7 derived from ulcer and furuncle after 18 hrs by broth microdilution method; details: isolate F7, 18 h; procedure, shortened: as §3
[19] = system: Staphylococcus aureus; experiment: Bactericidal activity against Staphylococcus aureus isolate C7 derived from naso-pharynx after 18 hrs by broth microdilution method; details: isolate C7, 18 h; procedure, shortened: as §3
[20] = system: Staphylococcus aureus; experiment: Antibacterial activity against Staphylococcus aureus isolate F1 derived from ulcer and furuncle assessed as growth inhibition after 18 hrs by broth microdilution method; details: isolate F1, 18 h; procedure, shortened: as §1
[21] = system: Staphylococcus aureus; experiment: Antibacterial activity against Staphylococcus aureus isolate D14 derived from bone assessed as growth inhibition after 18 hrs by broth microdilution method; details: isolate D14, 18 h; procedure, shortened: as §1
[22] = system: Staphylococcus aureus; experiment: Antibacterial activity against Staphylococcus aureus isolate C4 derived from naso-pharynx assessed as growth inhibition after 18 hrs by broth microdilution method; details: isolate C4, 18 h; procedure, shortened: as §1
[23] = system: Staphylococcus aureus; experiment: Bactericidal activity against Staphylococcus aureus isolate D17 derived from bone after 18 hrs by broth microdilution method; details: isolate D17, 18 h; procedure, shortened: as §3
[24] = system: Staphylococcus aureus; experiment: Bactericidal activity against Staphylococcus aureus isolate D20 derived from bone after 18 hrs by broth microdilution method; details: isolate D20, 18 h; procedure, shortened: as §3
[25] = system: Staphylococcus aureus; experiment: Bactericidal activity against Staphylococcus aureus isolate D14 derived from bone after 18 hrs by broth microdilution method; details: isolate D14, 18 h; procedure, shortened: as §3
[26] = system: Staphylococcus aureus; experiment: Bactericidal activity against Staphylococcus aureus isolate C8 derived from naso-pharynx after 18 hrs by broth microdilution method; details: isolate C8, 18 h; procedure, shortened: as §3
[27] = system: Staphylococcus aureus; experiment: Antibacterial activity against Staphylococcus aureus isolate F12 derived from ulcer and furuncle assessed as growth inhibition after 18 hrs by broth microdilution method; details: isolate F12, 18 h; procedure, shortened: as §1
[28] = system: Staphylococcus aureus; experiment: Antibacterial activity against Staphylococcus aureus isolate C19 derived from naso-pharynx assessed as growth inhibition after 18 hrs by broth microdilution method; details: isolate C19, 18 h; procedure, shortened: as §1
[29] = system: Staphylococcus aureus; experiment: Antibacterial activity against Staphylococcus aureus isolate C7 derived from naso-pharynx assessed as growth inhibition after 18 hrs by broth microdilution method; details: isolate C7, 18 h; procedure, shortened: as §1
[30] = system: Staphylococcus aureus; experiment: Bactericidal activity against Staphylococcus aureus isolate D15 derived from bone after 18 hrs by broth microdilution method; details: isolate D15, 18 h; procedure, shortened: as §3
[31] = system: Staphylococcus aureus; experiment: Antibacterial activity against Staphylococcus aureus isolate D20 derived from bone assessed as growth inhibition after 18 hrs by broth microdilution method; details: isolate D20, 18 h; procedure, shortened: as §1
[32] = system: Staphylococcus aureus; experiment: Antibacterial activity against Staphylococcus aureus isolate F7 derived from ulcer and furuncle assessed as growth inhibition after 18 hrs by broth microdilution method; details: isolate F7, 18 h; procedure, shortened: as §1

SMILES	MIC [2] [mg/L]	MIC [4] [mg/L]	MBC [5] [mg/L]	MBC [6] [mg/L]	MBC [7] [mg/L]	MIC [8] [mg/L]	MIC [9] [mg/L]	MIC [1]	MIC [10] [mg/L]	MBC [11] [mg/L]	MBC [12] [mg/L]	MIC [13] [mg/L]	MBC [3]	MIC [14] [mg/L]	MBC [15] [mg/L]	MBC [16] [mg/L]	MBC [17] [mg/L]	MBC [18] [mg/L]	MBC [19] [mg/L]	MIC [20] [mg/L]	other results
O=C1CN(/N=C/c2ccc([N+](=O)[O-])o2)C(=O)N1 [NITROFURANTOIN]	16 (≈ 67.2 µM)	8 (≈ 33.6 µM)	32 (≈ 134 µM)	32 (≈ 134 µM)	32 (≈ 134 µM)	16 (≈ 67.2 µM)	–	–	–	–	–	–	–	–	–	–	–	–	–	–	MIC ([1]; NCTC 8192, 18 h): 16 mg/L (≈ 67.2 µM); MBC ([3]; NCTC 8192, 18 h): 32 mg/L (≈ 134 µM)
Cc1onc(-c2ccccc2)c1C(=O)N[C@@H]1C(=O)N2[C@@H]1SC(C)(C)[C@@H]2C(=O)O [OXACILLIN]	0.2 (≈ 0.498 µM)	0.2 (≈ 0.498 µM)	0.2 (≈ 0.498 µM)	0.2 (≈ 0.498 µM)	0.2 (≈ 0.498 µM)	0.2 (≈ 0.498 µM)	0.2 (≈ 0.498 µM)	inactive	75 (≈ 187 µM)	0.2 (≈ 0.498 µM)	0.8 (≈ 1.99 µM)	1.5 (≈ 3.74 µM)	inactive	75 (≈ 187 µM)	0.4 (≈ 0.996 µM)	0.4 (≈ 0.996 µM)	0.4 (≈ 0.996 µM)	0.2 (≈ 0.498 µM)	0.4 (≈ 0.996 µM)	0.8 (≈ 1.99 µM)	MIC [21]: 0.2 mg/L (≈ 0.498 µM); MIC [22]: 0.4 mg/L (≈ 0.996 µM); MBC [23]: 150 mg/L (≈ 374 µM); MBC [24]: 0.4 mg/L (≈ 0.996 µM); MBC [25]: 0.2 mg/L (≈ 0.498 µM); MBC [26]: 1.5 mg/L (≈ 3.74 µM); MIC [27]: 0.2 mg/L (≈ 0.498 µM); MIC [28]: 0.2 mg/L (≈ 0.498 µM); MIC [29]: 0.2 mg/L (≈ 0.498 µM); MBC [30]: 150 mg/L (≈ 374 µM); MIC [31]: 0.4 mg/L (≈ 0.996 µM); MIC [32]: 0.2 mg/L (≈ 0.498 µM)
CN[C@H](CC(C)C)C(=O)N[C@H]1C(=O)N[C@@H](CC(N)=O)C(=O)N[C@H]2C(=O)N[C@H]3C(=O)N[C@H](C(=O)N[C@H](C(=O)O)c4cc(O)cc(O)c4-c4cc3ccc4O)[C@H](O)c3ccc(c(Cl)c3)Oc3cc2cc(c3O[C@@H]2O[C@H](CO)[C@@H](O)[C@H](O)[C@H]2O[C@H]2C[C@](C)(N)[C@H](O)[C@H](C)O2)Oc2ccc(cc2Cl)[C@H]1O [VANCOMYCIN]	1.5 (≈ 1.04 µM)	3 (≈ 2.07 µM)	3 (≈ 2.07 µM)	3 (≈ 2.07 µM)	1.5 (≈ 1.04 µM)	1.5 (≈ 1.04 µM)	75 (≈ 51.8 µM)	inactive	75 (≈ 51.8 µM)	75 (≈ 51.8 µM)	75 (≈ 51.8 µM)	75 (≈ 51.8 µM)	inactive	75 (≈ 51.8 µM)	10 (≈ 6.9 µM)	10 (≈ 6.9 µM)	75 (≈ 51.8 µM)	35 (≈ 24.2 µM)	35 (≈ 24.2 µM)	75 (≈ 51.8 µM)	MIC [21]: 75 mg/L (≈ 51.8 µM); MIC [22]: 10 mg/L (≈ 6.9 µM); MBC [23]: 75 mg/L (≈ 51.8 µM); MBC [24]: 75 mg/L (≈ 51.8 µM); MBC [25]: 75 mg/L (≈ 51.8 µM); MBC [26]: 75 mg/L (≈ 51.8 µM); MIC [27]: 10 mg/L (≈ 6.9 µM); MIC [28]: 75 mg/L (≈ 51.8 µM); MIC [29]: 35 mg/L (≈ 24.2 µM); MBC [30]: 75 mg/L (≈ 51.8 µM); MIC [31]: 75 mg/L (≈ 51.8 µM); MIC [32]: 35 mg/L (≈ 24.2 µM)
